Compound activity as filed in PubChem BioAssay.
hERG rescue – hERG rescue from dofetilide block, primary screen, cell-based, CHO-hERG, FluxOR thallium flux, dofetilide IC70; Voltage-gated inwardly rectifying potassium channel KCNH2 (Homo sapiens), Q12809; dofetilide IC70 present; activation (rescue from dofetilide block), less the hit threshold, % at 10 µM; hit rate 0.51% among 310,000; AID 1511, 2009;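 active = activation above the mean of controls blocked by dofetilide plus 5 SD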;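 also: thallium influx through hERG after potassium depolarization seen as dye fluorescence rise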
KCNK9 block – KCNK9 potassium channel inhibitors, primary screen, HEK293 cells, thallium flux; FluxOR thallium flux fluorescence; active compounds read low; B-score at 10 µM; hit rate 1.2% among 310,000; AID 488922, 2010;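 active = ratio B-score over 3 SD below the library mean, with starting fluorescence within 5 SD of its mean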;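 also: negative B-score means less thallium flux so channel inhibition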
Target sequence (Q9NPC2 whole entry, looked up): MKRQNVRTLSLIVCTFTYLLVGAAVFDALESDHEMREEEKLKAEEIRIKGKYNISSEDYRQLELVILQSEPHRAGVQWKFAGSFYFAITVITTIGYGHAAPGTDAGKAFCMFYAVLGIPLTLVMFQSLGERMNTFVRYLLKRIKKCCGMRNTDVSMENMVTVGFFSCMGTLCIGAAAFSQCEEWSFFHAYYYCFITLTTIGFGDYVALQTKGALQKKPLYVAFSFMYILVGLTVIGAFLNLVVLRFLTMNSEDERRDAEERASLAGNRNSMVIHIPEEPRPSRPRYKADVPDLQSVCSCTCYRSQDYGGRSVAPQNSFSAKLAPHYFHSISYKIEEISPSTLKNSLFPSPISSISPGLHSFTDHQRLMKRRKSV
KCNK3 inh – human KCNK3 channel inhibitors, primary screen, CHO cells, FluxOR thallium flux, B-score; Potassium channel subfamily K member 3 (Homo sapiens), O14649; FluxOR fluorescence; active compounds read low; B-score at 10 µM; hit rate 0.84% among 340,000; AID 602410, 2012;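 active = B-score under library mean minus 4 SD, starting fluorescence ratio at most library mean plus 5 SD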;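 also: more negative B-score means stronger inhibition of thallium flux through KCNK3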
KCNQ1 act – potentiators or activators of KCNQ1 channel, primary screen, cell-based, thallium flux, high-throughput. Potassium voltage-gated channel subfamily KQT member 1 (Homo sapiens), P51787. CHO-K1 KCNQ1, thallium flux FluxOR fluorescence; active compounds read high. B-score at 10 µM. hit rate 0.35% among 310,000. AID 2648, 2010;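 active = fluorescence ratio B-score, a plate-corrected score, at least three library SD, with initial intensity B-score within 5 SD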
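Assay system: CHO-K1 cells stably expressing KCNQ1; Medium: assay buffer with matched DMSO; Also added: K+/Tl+ depolarizing stimulus; Dosing: single dose; Timing: dye 90 min, compound 20 min, room temperature; Measured by: kinetic FluxOR thallium fluorescence, 10-s 1-Hz baseline, 110-s post-stimulus read; Read-out: peak-minus-minimum fluorescence over initial fluorescence, negative-control normalized, B-scored.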
KCNQ1 inh – inhibitors of human KCNQ1 channel, primary screen, cell-based, thallium flux, high-throughput | Potassium voltage-gated channel subfamily KQT member 1 (Homo sapiens), P51787 | CHO-K1 KCNQ1, FluxOR thallium flux fluorescence; active compounds read high | B-score at 10 µM | hit rate 1.3% among 310,000 | AID 2642, 2010;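 active = compounds whose thallium flux B-score, printed positive for inhibition, exceeds three library SD while starting fluorescence stays within three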;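 also: channel opened by potassium depolarization with thallium stimulus after 20 min compound exposure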
KCNK3 confirm – retest of human KCNK3 channel inhibitors, confirmation, CHO cells, FluxOR thallium flux, triplicate; AID 651638, 2012; FluxOR fluorescence; 0% buffer, 100% carvedilol maximal block; shares compounds with KCNK3 inh; hit rate 99% among 2,400; ratio percent of control, % at 10 µM;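 active = ratio percent of control, averaged over triplicates, above buffer control mean plus 5 SD, cut at about 64% in these data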;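 also: ratio is the fluorescence rise from min to max over baseline after thallium stimulus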
KCNK3 noninduced – thallium flux inhibition in non-induced cells, primary screen, counter-screen for KCNK3 inhibitor project, cell-based, non-induced KCNK3 line, FluxOR thallium, triplicate | thallium flux ratio (lower = more inhibition) at 10 µM | AID 651747, 2012 | hit rate 40% among 2,400 | shares compounds with KCNK3 inh | non-induced KCNK3 parental cells; active compounds read low;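 active = thallium flux ratio, averaged over three wells, more than 5 SD below the buffer control mean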;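 also: host cells are CHO cells without KCNK3 induction; ratio is peak minus trough fluorescence over baseline then normalized to buffer controls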
* = called active by the depositor; i = inactive; nt = no result given. Most compounds without a hit are left out; they make up all but 3.1% or so of the library.

SMILES	hERG rescue	KCNK9 block	KCNK3 inh	KCNQ1 act	KCNQ1 inh	KCNK3 confirm	KCNK3 noninduced
COc1ccc(OC)c(CCNC(=O)c2ccc3c(=O)[nH]c4c(C(=O)NC(C)C)sc(=S)n4c3c2)c1	-32.7	i	-11.4*	i	10*	128.7*	i
O=C(N/N=C\c1ccc(Cl)cc1Cl)c1sccc1-n1cccc1	-1.7	i	-9.41*	i	i	93.3*	i
Cc1cccc(COCC(Cc2ccccc2)N2CCN(C(=O)c3cc(Cl)cc(Cl)c3)CCC2=O)c1 (stereo unspecified)	-16.7	i	i	i	i	nt	nt
CN(C(=O)Nc1ccc(Cl)cc1Cl)C1CCCC1	-22.1	i	-9.11*	i	i	76.0*	i
CCOC(=O)c1sc2nc(C)nc(N3CCCCC3C)c2c1C (stereo unspecified)	-10.7	i	-8.78*	i	i	90.3*	0.148*
CC(=O)Nc1ccccc1OCCOc1ccc(Br)cc1	-2.9	i	-11.6*	i	i	99.3*	i
CSc1ccc(CN2CCC(n3nccc3NC(=O)C3CCOC3)CC2)cc1 (stereo unspecified)	-11.9	i	i	i	i	nt	nt
Cc1ccccc1C([O-])=Nc1ccc[n+](-c2nc3ccccc3nc2NS(=O)(=O)c2ccccc2)c1	-12.3	i	nt	i	i	nt	nt
Cn1cccc1-c1nc2ccc(NC(=O)c3ccccc3)cc2[nH]1	-18.8	i	-11.2*	i	i	102.7*	i
Cc1cc(OCC(=O)N2CCc3ccccc3C2)c(C)cc1Br	-4.5	i	-8.79*	i	i	129.7*	0.144*
Cc1nc(C(=O)Nc2cccc(Cl)c2)nn1-c1cc(OC(C)C)c(Cl)cc1Cl	-11.3	i	-8.9*	i	i	96.3*	i
COc1ccccc1CCN=C(N)NS(=O)(=O)c1ccc(C)c(C)c1	-6.2	i	i	i	i	nt	nt
COC(=O)c1ccc(CNC(=O)[C@@H]2CCCN2S(=O)(=O)c2ccccc2F)cc1	nt	nt	i	nt	nt	nt	nt
CCOC(=O)c1ccccc1NC(=O)COC(=O)Cc1ccccc1F	nt	nt	i	nt	nt	nt	nt
CC(C)CC(=O)Nc1cc([N+](=O)[O-])ccc1Cl	-6.0	i	i	i	i	nt	nt
O=C(Nc1ccccc1)N1N=CCC1c1ccccc1 (stereo unspecified)	-5.7	i	i	i	i	nt	nt
Cc1ccc(C(=O)C=CNNC(=O)c2ccccc2)cc1	-13.4	i	i	i	i	nt	nt
NC(=O)C1CCN(C(=O)C2CCC(=O)N(CC3CCCCC3)C2)CC1 (stereo unspecified)	-5.0	i	i	i	i	nt	nt
N#Cc1c(N2CCCCC2)nc(N)c2c(N)nc3c(c12)CC(c1ccccc1)O3 (stereo unspecified)	-8.3	i	-9.54*	i	i	119.0*	0.15*
CC1CC(C)(C)CC2(C1)NC(=O)N(CC(=O)N(C)Cc1nc3ccccc3c(=O)[nH]1)C2=O (stereo unspecified)	nt	nt	i	nt	nt	nt	nt
COCCn1c(SCc2ccc(C(=O)OC)o2)nc2cc(Cl)ccc2c1=O	-1.2	-7.39*	-9.76*	i	i	125.7*	i
NC(=O)C1C2CCC(C2)C1C(N)=O (stereo unspecified)	nt	nt	i	nt	nt	nt	nt
Cc1cc(C)cc(NC(=S)Nc2ccc(Cl)c(Cl)c2)c1	-17.7	i	-13.6*	i	12*	145.7*	0.107*
O=C(CCC(=O)c1cccs1)Nc1ncccc1O	-12.7	i	i	i	i	nt	nt
